# Measurements as given in PubChem BioAssay AID488780 (The Scripps Research Institute Molecular Screening Center, 2010).
# Active and inactive are the calls of the source.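 How the source made its calls: active means IC50 at or below 5 µM; inactive means the rest.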
# Target: Steroidogenic factor 1 (Homo sapiens) (UniProt Q13285)
# Experiment: dose-dependent SF-1 transcriptional inhibition – cell-based, luminescence, selectivity assay for LRH1 inverse agonist project, dose response (AID 488780)
# Conditions: HEK293T SF-1 5xSFRE luciferase reporter, 20 h
# Outline: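 Material: HEK293T with SF-1 and 5xSFRE luciferase reporter; Dosing: Nine-point dilution series, nominal top 10 µM; Incubation: 24 h bulk transfection before replating, then 20 h compound exposure; Signal: luminescence from SFRE-driven luciferase; Evaluation: IC50 from percent inhibition versus DMSO; Control set: DMSO-treated cells as normalization reference; Replicates: triplicate.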
# Sequence of Steroidogenic factor 1 (Homo sapiens) (Q13285 whole entry, looked up): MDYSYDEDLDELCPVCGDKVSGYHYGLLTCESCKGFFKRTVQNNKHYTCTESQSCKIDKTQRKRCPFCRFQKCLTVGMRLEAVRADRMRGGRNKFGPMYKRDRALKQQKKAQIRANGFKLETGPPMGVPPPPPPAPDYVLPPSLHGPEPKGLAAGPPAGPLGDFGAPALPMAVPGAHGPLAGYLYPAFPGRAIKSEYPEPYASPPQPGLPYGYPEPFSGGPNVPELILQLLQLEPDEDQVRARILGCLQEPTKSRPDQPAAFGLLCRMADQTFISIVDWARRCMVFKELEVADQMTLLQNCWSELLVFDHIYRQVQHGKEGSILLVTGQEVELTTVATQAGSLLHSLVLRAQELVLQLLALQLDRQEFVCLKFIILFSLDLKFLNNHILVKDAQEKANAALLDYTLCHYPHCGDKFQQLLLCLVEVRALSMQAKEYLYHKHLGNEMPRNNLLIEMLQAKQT
row,IC50,Structure (SMILES)
1,> 10 µM (inactive),O=c1cc(N2CCN(c3cccc(Cl)c3)CC2)[nH]c(=O)n1C1CCCCC1
2,inactive,O=c1cc(N2CCN(C3CCCCC3)CC2)[nH]c(=O)n1C1CCCCC1

# Same assay, conditions: HEK293T SF-1 5xSFRE luciferase reporter, 20 h; at 10 µM (top of the series)
row,Structure (SMILES),"fold change, <1 = inhibition"
1,O=c1cc(N2CCN(c3cccc(Cl)c3Cl)CC2)[nH]c(=O)n1C1CCCCC1,inactive
2,CC(C)Cn1c(=O)cc(N2CCN(c3cccc(C(F)(F)F)c3)CC2)[nH]c1=O,inactive
3,O=c1cc(N2CCN(c3ccnc4cc(Cl)ccc34)CC2)[nH]c(=O)n1C1CCCCC1,inactive
4,C=CCn1c(=O)cc(N2CCN(c3cccc(C(F)(F)F)c3)CC2)[nH]c1=O,inactive
5,O=c1cc(N2CCN(c3cccc(C(F)(F)F)c3)CC2)[nH]c(=O)n1C1CCCCC1,inactive
6,CCn1c(=O)cc(N2CCN(c3cccc(Cl)c3)CC2)[nH]c1=O,inactive
7,O=c1cc(N2CCN(c3nc(-c4ccccc4)ns3)CC2)[nH]c(=O)n1C1CCCCC1,inactive
8,CCn1c(=O)cc(N2CCN(c3cccc(C(F)(F)F)c3)CC2)[nH]c1=O,inactive
9,Cc1cc(C)cc(N2CCN(c3cc(=O)n(C4CCCCC4)c(=O)[nH]3)CC2)c1,inactive

# Continued, values first:
row,"fold change, <1 = inhibition",Structure (SMILES)
1,inactive,O=c1cc(N2CCN(c3cccc(Cl)n3)CC2)[nH]c(=O)n1C1CCCCC1
2,inactive,O=c1cc(N2CCN(Cc3ccc(Cl)cc3)CC2)[nH]c(=O)n1C1CCCCC1
3,inactive,O=c1cc(N2CCN(c3ccccn3)CC2)[nH]c(=O)n1C1CCCCC1
4,inactive,O=c1cc(N2CCN(c3ccccc3)CC2)[nH]c(=O)n1C1CCCCC1
5,inactive,Cn1c(=O)cc(N2CCN(c3cccc(Cl)c3)CC2)[nH]c1=O
